Published values gathered from unrelated publications.
Compare with care: the assays were run in different laboratories.
Cell line: HL-60
Read-out: cell growth or viability

Compound | assay | conditions | IC50
CCCON(Cc1ccc(C(=O)NO)cc1)C(=O)Nc1ccc(N(C)C)cc1 | ATP luminescence | 72 h | 12.9 µM
Cn1c(-c2nnc(NC(=O)c3cc4c([nH]c5ccccc54)c(-c4ccc(F)cc4)n3)s2)cc2ccccc21 | MTT | 72 h | 37.2 µM
N[C@@H](CC(=O)N1CCN(C(c2ccc(F)cc2)c2ccc(F)cc2)CC1)C(=O)N1Cc2ccccc2C1 | ATP luminescence | 48 h | 2.71 µM
COc1ccc(C(=O)c2ccccc2)c(O)c1 | resazurin | 72 h, dark | ~120 µM
CCCON(Cc1ccc(C(=O)NO)cc1)C(=O)Nc1ccccc1 | ATP luminescence | 72 h | 1.69 µM
Nc1ncc(-c2cnn(C3CCNCC3)c2)cc1-c1nnc(CC2CC2)o1 | trypan blue | 72 h | 0.678 µM
O=C(Nc1nnc(-c2cc3ccccc3[nH]2)s1)c1cc2c([nH]c3ccccc32)c(-c2ccccc2)n1 | MTT | 72 h | 8.25 µM
O=c1[nH]c(=S)n(Cc2ccc(Cl)cc2CNCC(F)(F)F)c2cc[nH]c12 | – | – | 1.3 µM
COc1cc(-c2nc(C(=O)Nc3nnc(-c4cc5ccccc5n4C)s3)cc3c2[nH]c2ccccc23)cc(OC)c1OC | MTT | 72 h | 10 µM
CC(C)C[C@H](NC(=O)[C@H](Cc1ccccc1)NC(=O)c1cnccn1)B(O)O | ATP luminescence | – | 0.0041 µM
CCn1c(-c2nnc(NC(=O)c3cc4c([nH]c5ccccc54)c(-c4ccc(OC)cc4)n3)s2)cc2ccccc21 | MTT | 72 h | 46.2 µM
CN1c2ccccc2C(=O)N2[C@H](C(=O)Nc3ccc(/C=C/C(=O)NO)cc3)Cc3c([nH]c4ccccc34)[C@@H]12 | – | – | 0.63 µM
